What was measured:
[1] = molecular target: T1, Tyrosine-protein phosphatase non-receptor type 1 (Homo sapiens, UniProt P18031); assay: Inhibition of PTP1B by pNPP assay
T1 sequence (P18031 whole entry): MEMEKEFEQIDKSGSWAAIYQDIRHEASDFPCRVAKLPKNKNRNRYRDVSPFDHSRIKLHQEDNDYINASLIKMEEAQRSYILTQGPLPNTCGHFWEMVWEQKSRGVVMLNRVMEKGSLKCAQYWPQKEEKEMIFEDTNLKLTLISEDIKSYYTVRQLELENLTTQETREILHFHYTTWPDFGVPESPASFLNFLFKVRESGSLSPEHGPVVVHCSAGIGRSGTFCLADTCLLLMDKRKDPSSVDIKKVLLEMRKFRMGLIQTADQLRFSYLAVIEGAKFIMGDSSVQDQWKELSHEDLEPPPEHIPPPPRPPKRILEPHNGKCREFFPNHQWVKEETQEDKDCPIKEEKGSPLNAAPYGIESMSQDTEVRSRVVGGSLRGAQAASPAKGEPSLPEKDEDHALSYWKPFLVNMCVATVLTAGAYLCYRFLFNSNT

[2] = Permeability across Caco-2 cell membrane; format: ADME, cell-based; details: human, read-out: permeability
[3] = molecular target: T2, Tyrosine-protein phosphatase non-receptor type 1 (Homo sapiens) (UniProt P18031); assay: Increase in phosphorylation level of human insulin receptor transfected in HEK293 cells at 80 uM; format: functional, cell-based
T2 sequence (whole entry): T1 sequence (P18031 whole entry)
Outline: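 HEK293-MSR cells cotransfected with full-length human PTP1B and insulin receptor plasmids, attached 24 h, then treated 16 h in serum-free DMEM (0.4% DMSO final). Lysed on ice; IR phosphorylated at Y1162/Y1163 measured by ELISA and normalized to total protein (BCA). Expressed as fold shift; averages of triplicates from the same day.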

SMILES | IC50 [1] [nM] | Papp [2] [×10⁻⁶ cm/s] | Activity [3]
CC(=O)N[C@@H](Cc1ccccc1)C(=O)N[C@@H](Cc1ccc([C@@H]2CC(=O)NS2(=O)=O)cc1)C(N)=O | 240 |  | 
O=C1CC(c2ccc(CC(NS(=O)(=O)c3ccc(-c4ccccc4)cc3)c3nc4cc(C(F)(F)F)ccc4[nH]3)cc2)S(=O)(=O)N1 (stereo not given) | 160 |  | 
O=C1CC(c2ccc(CC(NS(=O)(=O)c3ccc(-c4ccccc4)cc3)c3nc4cc(Cl)ccc4[nH]3)cc2)S(=O)(=O)N1 (stereo not given) | 140 |  | 
CC(=O)N[C@@H](Cc1ccc([C@@H]2CC(=O)NS2(=O)=O)cc1)c1nc2ccccc2[nH]1 | 940 |  | 
O=C1CC(c2ccc(CC(NS(=O)(=O)c3ccc(-c4ccccc4)cc3)c3nc4c(O)cccc4[nH]3)cc2)S(=O)(=O)N1 (stereo not given) | 240 |  | 
O=C1C[C@@H](c2ccc(C[C@H](NS(=O)(=O)c3cccc(F)c3)c3nc4ccccc4[nH]3)cc2F)S(=O)(=O)[N-]1.[Na+] | 15 | < 0.1 | 1.1
COc1ccc2[nH]c(C(Cc3ccc(C4CC(=O)NS4(=O)=O)cc3)NS(=O)(=O)c3ccc(-c4ccccc4)cc3)nc2c1 (stereo not given) | 130 |  | 
Cc1ccc2[nH]c(C(Cc3ccc(C4CC(=O)NS4(=O)=O)cc3)NS(=O)(=O)c3ccc(-c4ccccc4)cc3)nc2c1 (stereo not given) | 140 |  | 
CS(=O)(=O)N[C@@H](Cc1ccc([C@@H]2CC(=O)NS2(=O)=O)cc1)c1nc2ccccc2[nH]1 | 590 |  | 
N#Cc1ccc2nc(C(Cc3ccc(C4CC(=O)NS4(=O)=O)cc3)NS(=O)(=O)c3ccc(-c4ccccc4)cc3)[nH]c2c1 (stereo not given) | 53 |  | 
COc1cccc(S(=O)(=O)NC(Cc2ccc(C3CC(=O)NS3(=O)=O)cc2)c2nc3ccccc3[nH]2)c1 (stereo not given) | 48 |  | 
O=C(CCc1ccccc1)N[C@@H](Cc1ccc([C@@H]2CC(=O)NS2(=O)=O)cc1)c1nc2ccccc2[nH]1 | 600 |  | 
N#Cc1ccc(S(=O)(=O)NC(Cc2ccc(C3CC(=O)NS3(=O)=O)cc2)c2nc3ccccc3[nH]2)cc1 (stereo not given) | 63 |  | 
Cc1cc(C[C@H](NS(=O)(=O)c2ccccc2)c2nc3ccccc3[nH]2)ccc1[C@@H]1CC(=O)[N-]S1(=O)=O.[Na+] |  | 0.4 | 2.8
O=C1CC(c2ccc(CC(NS(=O)(=O)c3ccc(C(F)(F)F)cc3)c3nc4ccccc4[nH]3)cc2)S(=O)(=O)N1 (stereo not given) | 51 |  | 
O=C1CC(c2ccc(CC(NS(=O)(=O)c3cc(F)cc(F)c3)c3nc4ccccc4[nH]3)cc2)S(=O)(=O)N1 (stereo not given) | 72 |  | 
Cc1cccc2[nH]c(C(Cc3ccc(C4CC(=O)NS4(=O)=O)cc3)NS(=O)(=O)c3ccc(-c4ccccc4)cc3)nc12 (stereo not given) | 190 |  | 

SMILES | IC50 [1] [nM] | Papp [2] [×10⁻⁶ cm/s] | Activity [3]
Cc1cc(C[C@H](NS(=O)(=O)c2ccccc2C#N)c2nc3ccccc3[nH]2)ccc1[C@@H]1CC(=O)[N-]S1(=O)=O.[Na+] | 18 | < 0.1 | 1.4
O=C1CC(c2ccc(CC(NS(=O)(=O)c3cccc(C(F)(F)F)c3)c3nc4ccccc4[nH]3)cc2)S(=O)(=O)N1 (stereo not given) | 67 |  | 
O=C1CC(c2ccc(C[C@H](NS(=O)(=O)c3ccccc3)c3nc4ccccc4[nH]3)cc2Br)S(=O)(=O)[N-]1.[Na+] (stereo not given in full) | 340 | < 0.1 | 0.7
O=C1C[C@@H](c2ccc(C[C@H](NS(=O)(=O)c3ccccc3)c3nc4ccccc4[nH]3)cc2Cl)S(=O)(=O)[N-]1.[Na+] | 50 | < 0.1 | 1
O=C1CC(c2ccc(CC(NS(=O)(=O)c3ccc(-c4ccccc4)cc3)c3nc4ccccc4[nH]3)cc2)S(=O)(=O)N1 (stereo not given) | 80 |  | 
O=C1C[C@@H](c2ccc(C[C@H](NS(=O)(=O)c3ccccc3)c3nc4ccccc4[nH]3)cc2)S(=O)(=O)[N-]1.[Na+] | 32 | 0.4 | 1
COc1ccc(S(=O)(=O)NC(Cc2ccc(C3CC(=O)NS3(=O)=O)cc2)c2nc3ccccc3[nH]2)cc1 (stereo not given) | 94 |  | 
Cc1cc(C[C@H](NS(=O)(=O)c2ccccc2)c2nc3ccccc3[nH]2)ccc1[C@H]1CC(=O)NS1(=O)=O |  |  | 1
COC(=O)c1ccc2[nH]c(C(Cc3ccc(C4CC(=O)NS4(=O)=O)cc3)NS(=O)(=O)c3ccc(-c4ccccc4)cc3)nc2c1 (stereo not given) | 150 |  | 
O=C1CC(c2ccc(C[C@H](NS(=O)(=O)c3ccccc3)c3nc4ccccc4[nH]3)cc2F)S(=O)(=O)[N-]1.[Na+] (stereo not given in full) | 18 | 0.2 | 1.6
O=C1CC(c2ccc(CC(NS(=O)(=O)c3ccc(-c4ccccc4)cc3)c3nc4cc(F)ccc4[nH]3)cc2)S(=O)(=O)N1 (stereo not given) | 120 |  | 
Cc1cc(C[C@H](NS(=O)(=O)c2cccc(Cl)c2)c2nc3ccccc3[nH]2)ccc1[C@@H]1CC(=O)[N-]S1(=O)=O.[Na+] | 76 | 0.2 | 1.9
CC(C)(C)c1cccc2[nH]c(C(Cc3ccc(C4CC(=O)NS4(=O)=O)cc3)NS(=O)(=O)c3ccc(-c4ccccc4)cc3)nc12 (stereo not given) | 460 |  | 
O=C1CC(c2ccc(C[C@H](NS(=O)(=O)c3cccc(C(F)(F)F)c3)c3nc4cc(Cl)ccc4[nH]3)cc2F)S(=O)(=O)[N-]1.[Na+] (stereo not given in full) | 10 | 0.3 | 2.3
Cc1cc(C[C@H](NS(=O)(=O)c2ccc(Br)c(C(F)(F)F)c2)c2nc3ccccc3[nH]2)ccc1[C@@H]1CC(=O)[N-]S1(=O)=O.[Na+] | 16 | < 0.1 | 2
O=C1CC(c2ccc(CC(NS(=O)(=O)c3ccccc3C(F)(F)F)c3nc4ccccc4[nH]3)cc2)S(=O)(=O)N1 (stereo not given) | 130 |  | 

Further lines, results first:

IC50 [1] [nM] | Papp [2] [×10⁻⁶ cm/s] | Activity [3] | SMILES
79 |  |  | O=C1CC(c2ccc(CC(NS(=O)(=O)c3ccc(Cl)c(Cl)c3)c3nc4ccccc4[nH]3)cc2)S(=O)(=O)N1 (stereo not given)
80 |  |  | O=C1CC(c2ccc(CC(NS(=O)(=O)c3ccc(F)cc3)c3nc4ccccc4[nH]3)cc2)S(=O)(=O)N1 (stereo not given)
60 |  |  | O=C1CC(c2ccc(CC(NS(=O)(=O)c3cccc(Cl)c3)c3nc4ccccc4[nH]3)cc2)S(=O)(=O)N1 (stereo not given)
110 |  |  | O=C1CC(c2ccc(CC(NS(=O)(=O)c3ccc(Cl)cc3)c3nc4ccccc4[nH]3)cc2)S(=O)(=O)N1 (stereo not given)
240 |  |  | O=C1CC(c2ccc(CC(NS(=O)(=O)c3cccc(Cl)c3Cl)c3nc4ccccc4[nH]3)cc2)S(=O)(=O)N1 (stereo not given)
110 |  |  | O=C1CC(c2ccc(CC(NS(=O)(=O)c3ccc(F)cc3F)c3nc4ccccc4[nH]3)cc2)S(=O)(=O)N1 (stereo not given)
120 |  |  | O=C1CC(c2ccc(CC(NS(=O)(=O)c3ccccc3F)c3nc4ccccc4[nH]3)cc2)S(=O)(=O)N1 (stereo not given)
140 |  |  | O=C1CC(c2ccc(CC(NS(=O)(=O)c3cc(F)ccc3F)c3nc4ccccc4[nH]3)cc2)S(=O)(=O)N1 (stereo not given)
300 |  |  | Cc1ccccc1S(=O)(=O)NC(Cc1ccc(C2CC(=O)NS2(=O)=O)cc1)c1nc2ccccc2[nH]1 (stereo not given)
280 |  |  | O=C1CC(c2ccc(CC(NS(=O)(=O)c3ccc(Cl)cc3Cl)c3nc4ccccc4[nH]3)cc2)S(=O)(=O)N1 (stereo not given)
110 |  |  | O=C1CC(c2ccc(CC(NS(=O)(=O)c3ccc(F)c(F)c3)c3nc4ccccc4[nH]3)cc2)S(=O)(=O)N1 (stereo not given)
160 |  |  | O=C1CC(c2ccc(CC(NS(=O)(=O)c3ccccc3Cl)c3nc4ccccc4[nH]3)cc2)S(=O)(=O)N1 (stereo not given)
51 |  |  | O=C1CC(c2ccc(CC(NS(=O)(=O)c3cc(Cl)cc(Cl)c3)c3nc4ccccc4[nH]3)cc2)S(=O)(=O)N1 (stereo not given)
160 |  |  | O=C1CC(c2ccc(CC(NS(=O)(=O)c3cc(Cl)ccc3Cl)c3nc4ccccc4[nH]3)cc2)S(=O)(=O)N1 (stereo not given)
460 |  |  | O=C1CC(c2ccc(CC(NS(=O)(=O)c3c(Cl)cccc3Cl)c3nc4ccccc4[nH]3)cc2)S(=O)(=O)N1 (stereo not given)
170 |  |  | O=C1CC(c2ccc(CC(NS(=O)(=O)c3ccccc3Br)c3nc4ccccc4[nH]3)cc2)S(=O)(=O)N1 (stereo not given)
85 |  |  | Cc1cccc(S(=O)(=O)NC(Cc2ccc(C3CC(=O)NS3(=O)=O)cc2)c2nc3ccccc3[nH]2)c1 (stereo not given)
43 |  |  | O=C1CC(c2ccc(CC(NS(=O)(=O)c3cccc(F)c3)c3nc4ccccc4[nH]3)cc2)S(=O)(=O)N1 (stereo not given)
160 |  |  | O=C1CC(c2ccc(CC(NS(=O)(=O)c3c(F)cccc3F)c3nc4ccccc4[nH]3)cc2)S(=O)(=O)N1 (stereo not given)
110 |  |  | O=C1CC(c2ccc(CC(NS(=O)(=O)c3ccc(Br)cc3)c3nc4ccccc4[nH]3)cc2)S(=O)(=O)N1 (stereo not given)
45 |  |  | N#Cc1ccccc1S(=O)(=O)NC(Cc1ccc(C2CC(=O)NS2(=O)=O)cc1)c1nc2ccccc2[nH]1 (stereo not given)
80 |  |  | Cc1ccc(S(=O)(=O)NC(Cc2ccc(C3CC(=O)NS3(=O)=O)cc2)c2nc3ccccc3[nH]2)cc1 (stereo not given)
77 |  |  | O=C1CC(c2ccc(CC(NS(=O)(=O)c3cccc(Br)c3)c3nc4ccccc4[nH]3)cc2)S(=O)(=O)N1 (stereo not given)

Reference: ChEMBL document CHEMBL1138056, “Potent benzimidazole sulfonamide protein tyrosine phosphatase 1B inhibitors containing the heterocyclic (S)-isothiazolidinone phosphotyrosine mimetic” (J Med Chem, 2006)
